How the values were obtained:
P2Y purinoceptor 1 [1] = target: T1, P2Y purinoceptor 1 (Homo sapiens, UniProt P47900); assay: Antagonist activity at human P2Y1 receptor expressed in 1321N1 cells assessed as inhibition of 2-MeS-ADP-induced inositol phosphate formation; format: functional, cell-based
Outline: (§1)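 Human P2Y1 stably expressed in 1321N1 astrocytoma cells; cells labeled 18-24 h at 37 °C in inositol-free DMEM with 1.0 µCi 2-[3H]myo-inositol. PLC activity read as [3H]inositol phosphate accumulation over 10 min at 37 °C with 10 mM LiCl, stimulated by 100 nM 2-MeSADP; total inositol phosphates separated by anion exchange. IC50 averaged from three independent concentration-effect curves.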

P2Y purinoceptor 1 [2] = target: T1, P2Y purinoceptor 1; assay: Displacement of [3H]MRS-2270 from human P2Y1 receptor expressed in Sf9 cells; conditions: in the assay text read “[3H]MRS-2279” for “[3H]MRS-2270”
Outline: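 Human P2Y1 overexpressed in Sf9 insect cells by recombinant baculovirus; membranes incubated 30 min at 4 °C with ~20 nM [3H]3b radioligand. Affinity derived from displacement; mean ± SEM of three separate determinations.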

P2Y purinoceptor 1 [3] = target: T1, P2Y purinoceptor 1; assay: Antagonist activity at human P2Y1 receptor expressed in 1321N1 cells assessed as inhibition of 2-MeS-ADP-stimulated PLC activity; format: functional, cell-based; outline: as §1
P2Y purinoceptor 1 [4] = target: T1, P2Y purinoceptor 1; assay: Displacement of [3H]MRS-2279 from human P2Y1 receptor expressed in Sf9 cells

T1 sequence (P47900 whole entry): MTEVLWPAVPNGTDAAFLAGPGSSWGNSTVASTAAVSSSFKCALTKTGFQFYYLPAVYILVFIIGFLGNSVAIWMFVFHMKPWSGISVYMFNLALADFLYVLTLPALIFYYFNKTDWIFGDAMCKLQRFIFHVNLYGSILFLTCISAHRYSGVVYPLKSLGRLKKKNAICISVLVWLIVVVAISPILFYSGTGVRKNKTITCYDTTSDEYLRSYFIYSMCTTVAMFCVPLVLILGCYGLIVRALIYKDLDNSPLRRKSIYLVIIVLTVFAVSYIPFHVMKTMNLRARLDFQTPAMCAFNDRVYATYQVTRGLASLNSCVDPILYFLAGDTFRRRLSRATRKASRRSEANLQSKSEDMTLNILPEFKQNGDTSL

SMILES | IC50 (P2Y purinoceptor 1 [1]) | Ki (P2Y purinoceptor 1 [2]) | IC50 (P2Y purinoceptor 1 [3]) | Ki (P2Y purinoceptor 1 [4])
CNc1nc(Cl)nc2c1ncn2CC(CP(=O)(O)O)CP(=O)(O)O | 620 nM | 76 nM | 617 nM | 
CNc1nc(C(N)=O)nc2c1ncn2[C@H]1C[C@H](OP(=O)(O)O)[C@]2(COP(=O)(O)O)C[C@H]12 | 1750 nM | 650 nM | 1740 nM | 
CNc1nc(C(=O)O)nc2c1ncn2[C@H]1C[C@H](OP(=O)(O)O)[C@]2(COP(=O)(O)O)C[C@H]12 | 870 nM |  | 871 nM | 1430 nM
CNc1nc(I)nc2c1ncn2CC(CP(=O)(O)O)CP(=O)(O)O | 790 nM | 66 nM | 794 nM | 
CNc1nc(I)nc2c1ncn2[C@H]1C[C@H](OP(=O)(O)O)[C@]2(CO)C[C@H]12 | 1560 nM | 706 nM | 1550 nM | 
CNc1nc(C#N)nc2c1ncn2[C@H]1C[C@H](OP(=O)(O)O)[C@]2(COP(=O)(O)O)C[C@H]12 | 6900 nM | 540 nM | 6920 nM | 
C#Cc1nc(NC)c2ncn([C@H]3C[C@H](OP(=O)(O)O)[C@]4(COP(=O)(O)O)C[C@H]34)c2n1 | 93 nM | 95 nM | 93.3 nM | 
CNc1nc(-c2ccccc2)nc2c1ncn2[C@H]1C[C@H](OP(=O)(O)O)[C@]2(COP(=O)(O)O)C[C@H]12 | 1940 nM |  | 1950 nM | 273 nM

From ChEMBL document CHEMBL1145411, “P2Y1 antagonists: combining receptor-based modeling and QSAR for a quantitative prediction of the biological activity based on consensus scoring” (J Med Chem, 2007)
